The results in this text go back to ChEMBL document CHEMBL1122205, “Catechol O-methyltransferase. 12. Affinity labeling the active site with the oxidation products of 5,6-dihydroxyindole” (J Med Chem, 1982).

SMILES strings stand for the structures.

Test [1] addresses T1, Catechol O-methyltransferase (Rattus norvegicus) (UniProt P22734).
T1 sequence (whole entry): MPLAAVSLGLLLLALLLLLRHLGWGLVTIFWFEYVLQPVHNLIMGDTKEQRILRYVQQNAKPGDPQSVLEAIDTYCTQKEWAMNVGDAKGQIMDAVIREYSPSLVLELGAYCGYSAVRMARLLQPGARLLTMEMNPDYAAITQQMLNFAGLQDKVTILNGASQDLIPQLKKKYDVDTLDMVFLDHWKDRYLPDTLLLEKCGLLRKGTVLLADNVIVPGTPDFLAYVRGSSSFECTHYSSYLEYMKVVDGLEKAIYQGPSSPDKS
Kind of test: Evaluated for its ability to inactivate Catechol O-methyltransferase under anaerobic conditions, after 60 min at 37 degree. C. Also on record: concentration or dose not given beside the values. The procedure, abridged: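 Anaerobic variant: preincubation (inhibitor 0.5 mM, MgCl2 1.20 mM, phosphate pH 7.60, purified rat liver COMT, 60 min, 37 °C) in sealed ampules under nitrogen, inhibitor stocks in deoxygenated water, samples withdrawn by syringe and assayed in ampules under nitrogen.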

The target of test [2] is T1, Catechol O-methyltransferase (Rattus norvegicus). In words: (§1) Kinetic constants for the inactivation of Catechol O-methyltransferase by the compound.
The target in test [3] is T2, Catechol O-methyltransferase (Rattus norvegicus, UniProt P22734).
T2 sequence (P22734 whole entry): T1 sequence (whole entry)
The test is described as §1.

Test [4] concerns the target T1, Catechol O-methyltransferase (Rattus norvegicus). In words: Compound was evaluated for its ability to inactivate Catechol O-methyltransferase after dialysis. An outline of the steps:
(§2)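 Purified rat liver COMT preincubated 60 min at 37 °C with inhibitor (0.5 mM), MgCl2 1.20 mM, phosphate buffer pH 7.60. Residual activity relative to unpreincubated controls (dialyzed 24 h for post-dialysis line); duplicate means.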

The target is the same in test [5]. Kind of test: Compound was evaluated for its ability to inactivate Catechol O-methyltransferase before dialysis. An outline of the steps: as §2
Test [6] has the same target. In words: Evaluated for its ability to inactivate Catechol O-methyltransferase under aerobic conditions, after 60 min at 37 degree. C. Also on record: concentration or dose not given beside the values. An outline of the steps:
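Aerobic preincubation of purified rat liver COMT with inhibitor (0.5 mM), MgCl2 1.20 mM, phosphate buffer pH 7.60 for 60 min at 37 °C. Residual activity versus controls assayed directly after inhibitor addition; duplicate means.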

The target is the same in test [7]. In words: Kinetic constants for the inactivation of cCatechol O-methyltransferase by the compound.

As for `Cc1c(O)c(O)cc2cc[nH]c12`, the residual activity in test [1] was 84%; in test [4], 262 c.p.m; in test [5] it was 277 c.p.m; in test [6] it was 0%. The molecule also had a K2 in test [2] of 0.16 min⁻¹. The same molecule registered a Ki in test [3] of 1.14 mM.

`NCCc1c[nH]c2cc(O)c(O)cc12`: the residual activity stood at 89% in test [1], 232 c.p.m in test [4], 242 c.p.m in test [5] and 0% in test [6]. Further, the K2 in test [2] is 0.086 min⁻¹. In test [3], this molecule displayed a Ki of 0.328 mM.

Regarding `Cc1c(O)c(O)cc2[nH]ccc12`, the residual activity amounted to 81% in test [1], 351 c.p.m in test [4], 396 c.p.m in test [5] and 0% in test [6]. Further, the K2 in test [7] was determined as 0.47 min⁻¹. The same molecule had a Ki in test [3] of 15.2 mM.

For `Oc1cc2cc[nH]c2cc1O`, the residual activity in test [1] was determined as 96%; in test [4], 228 c.p.m; in test [5] it was 282 c.p.m; in test [6], 0%. The molecule also returned a K2 in test [2] of 0.55 min⁻¹. Also, in test [3], the Ki was 3.46 mM.

Regarding `Cc1c(O)c(O)c(C)c2[nH]ccc12`, the residual activity is 96% in test [1], 212 c.p.m in test [4], 322 c.p.m in test [5] and 4.5% in test [6]. The K2 in test [2] was 1.12 min⁻¹. In test [3], the Ki stood at 7.26 mM.
